In one assay the target is T1, Sorbitol dehydrogenase (Homo sapiens, UniProt Q00796).
T1 sequence (Q00796 whole entry): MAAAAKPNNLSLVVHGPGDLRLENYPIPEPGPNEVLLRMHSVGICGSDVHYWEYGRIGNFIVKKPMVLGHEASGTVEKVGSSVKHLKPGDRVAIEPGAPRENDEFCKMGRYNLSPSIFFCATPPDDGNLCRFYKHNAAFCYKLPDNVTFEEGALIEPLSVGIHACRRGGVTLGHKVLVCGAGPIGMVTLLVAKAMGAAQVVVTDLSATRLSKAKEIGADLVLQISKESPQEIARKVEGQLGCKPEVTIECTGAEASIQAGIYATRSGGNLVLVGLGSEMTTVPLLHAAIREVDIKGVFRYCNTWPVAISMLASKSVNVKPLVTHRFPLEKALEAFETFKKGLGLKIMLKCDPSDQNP

For assay [1], the system named is Rattus norvegicus. Nature of the assay: Concentration required for 50% ability to normalize elevated sciatic nerve fructose in reversal protocol using chronic model in streptozocin (STZ)-induced diabetic rats (in vivo). The following applies: in the assay text read “90% ability” for “50% ability”. In kind it is functional. The procedure, abridged: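 Diabetes was induced in male CD Sprague-Dawley rats (175-225 g) with STZ (85 mg/kg in 0.01 M citrate, pH 4.5) by tail vein. Oral gavage was given once daily from day 8 for 5 days. Rats were killed 4 h after the last dose (day 12). Left sciatic nerve fructose was measured in perchloric acid extract by FDH/resazurin fluorescence (ex 560, em 580 nm) against standards.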

For assay [2], the species on record is Rattus norvegicus. Nature of the assay: Concentration required for 50% prevention of sciatic nerve fructose accumulation using acute model in streptozocin (STZ)-induced diabetic rats. In kind it is functional. Summed up: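 STZ diabetes was induced in male CD Sprague-Dawley rats (175-225 g) with 85 mg/kg iv (citrate, pH 4.5). Oral gavage doses were given 4, 7 and 24 h after STZ, and rats were killed at 28 h. Left sciatic nerve was extracted in 6% perchloric acid and neutralized. Fructose was assayed with FDH/resazurin for 60 min at room temperature (fluorescence). ED50 is expressed as total mg/kg/day.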

Molecules are shown by their SMILES.

Drawing on ChEMBL document CHEMBL1135813, “Orally-effective, long-acting sorbitol dehydrogenase inhibitors: synthesis, structure-activity relationships, and in vivo evaluations of novel heterocycle-substituted piperazino-pyrimidines” (J Med Chem, 2002), this text covers IC50, ED90 and ED50 for 44 molecules.

As for `Cc1cc(CO)nc(N2[C@H](C)CN(c3ccnc([C@@H](C)O)n3)C[C@@H]2C)n1`, the IC50 (in general, the concentration that gives 50% inhibition) against Sorbitol dehydrogenase is 130 nM.

For the molecule `C[C@@H](O)c1nccc(N2CCN(c3noc4ccccc34)CC2)n1`, half-maximal inhibition on Sorbitol dehydrogenase (IC50) was put at 37 nM.

Molecule `C[C@@H](O)c1nccc(N2CCN(c3cnc4ccccc4n3)CC2)n1` returned an IC50 at Sorbitol dehydrogenase of 36 nM. Also, the ED90 in the assay on Rattus norvegicus [1] was more than 20 mg/kg/day. For the same molecule, the 50% effect level in the assay listed under Rattus norvegicus [2] (ED50) was put at a dose of 1 mg/kg/day.

`OCc1nccc(N2CCN(c3noc4ccccc34)CC2)n1` displayed an IC50 on Sorbitol dehydrogenase of 120 nM.

At Sorbitol dehydrogenase, `C[C@@H](O)c1nccc(N2CCN(c3nc4ccccc4o3)CC2)n1` came in with an IC50 of 35 nM. The 50% effective dose (ED50) (commonly the dose that gives a 50% effect, or the effect in half of the subjects) in the assay filed under Rattus norvegicus [2] is 12 mg/kg/day.

For `C[C@@H](O)c1nccc(N2CCN(c3nccc4ccccc34)CC2)n1`, the IC50 at Sorbitol dehydrogenase amounted to 34 nM.

Consider `OCc1nccc(N2CCN(c3ccc4ccccc4n3)CC2)n1`, for which the midpoint of inhibition against Sorbitol dehydrogenase, the IC50, lay at 87 nM. This IC50 lies about 2.6-fold higher than the previous one.

In turn, `CC(C)c1cc(C(C)C)nc(N2CCN(c3ccnc([C@@H](C)O)n3)CC2)n1` came in with an IC50 against Sorbitol dehydrogenase of 72 nM.

Consider `Cc1cc(CO)nc(N2CCN(c3ccnc([C@@H](C)O)n3)CC2)n1`, for which the 50% inhibitory concentration (IC50) at Sorbitol dehydrogenase stood at 20 nM. Further, it took a dose of 0.5 mg/kg/day to reach the 50% effect level in the assay listed under Rattus norvegicus [2] (ED50).

On to `Cc1cc(CO)nc(N2C[C@@H](C)N(c3ccnc([C@@H](C)O)n3)[C@@H](C)C2)n1`, for which, at Sorbitol dehydrogenase, the midpoint of inhibition, the IC50, lay at 100 nM. Moreover, the ED90 in the assay with Rattus norvegicus [1] was found to be 1 mg/kg/day.

Turning to `Cc1cc(CO)nc(N2CCN(c3ccnc([C@@H](C)O)n3)C[C@@H]2C)n1`, the 50% inhibitory concentration (IC50) on Sorbitol dehydrogenase worked out at 80 nM. Also, the ED90 in the assay with Rattus norvegicus [1] came out at 2 mg/kg/day.

Molecule `Cc1nc2ccccc2nc1N1CCN(c2ccnc([C@@H](C)O)n2)CC1` had an IC50 on Sorbitol dehydrogenase of 8 nM.

At Sorbitol dehydrogenase, `C[C@@H](O)c1nccc(N2CCN(c3nc4cnccc4o3)CC2)n1` registered an IC50 of 80 nM.

Molecule `C[C@@H](O)c1nccc(N2CCN(c3nc4ccncc4o3)[C@@H](C)C2)n1` registered a half-maximal inhibitory concentration (IC50) at Sorbitol dehydrogenase of 23 nM.

As for `C[C@@H]1CN(c2ccnc(CCO)n2)C[C@H](C)N1c1ccnc([C@@H](C)O)n1`, on Sorbitol dehydrogenase, half-maximal inhibition (IC50) was put at 10 nM. Besides, the ED90 with Rattus norvegicus [1] turned out to be 2 mg/kg/day.

With `Cc1cc(-c2ccccc2)nc(N2CCN(c3ccnc([C@@H](C)O)n3)CC2)n1`, on Sorbitol dehydrogenase, inhibition was half-maximal at 220 nM (IC50).

In turn, `C[C@@H](O)c1nccc(N2CCN(c3cnc4cc(Cl)c(Cl)cc4n3)CC2)n1` gave an IC50 against Sorbitol dehydrogenase of 120 nM.

As to `OCc1nccc(N2CCN(c3nsc4ccccc34)CC2)n1`, 64 nM corresponded to half-maximal inhibition against Sorbitol dehydrogenase (IC50).

Turning to `Cc1cc(CO)nc(N2CCN(c3ccnc([C@@H](C)O)n3)[C@H](C)C2)n1`, the IC50 at Sorbitol dehydrogenase worked out at 170 nM.

At Sorbitol dehydrogenase, `C[C@@H](O)c1nccc(N2CCN(c3nc4ccncc4o3)CC2)n1` had an IC50 of 24 nM. Moreover, in the assay on Rattus norvegicus [1], the ED90 came out at 10 mg/kg/day. This molecule gave an ED50 in the assay listed under Rattus norvegicus [2] of 0.5 mg/kg/day.

For the molecule `Cc1cc(C)nc(N2CCN(c3ccnc(CO)n3)CC2)n1`, the IC50 on Sorbitol dehydrogenase came to 93 nM.

As to `C[C@@H]1CN(c2ccnc(CCO)n2)CCN1c1ccnc([C@@H](C)O)n1`, half-maximal inhibition against Sorbitol dehydrogenase (IC50) required 12 nM.

Molecule `C[C@@H](O)c1nccc(N2CCN(c3nc4cccnc4o3)CC2)n1` gave an IC50 on Sorbitol dehydrogenase of 32 nM. Further, in the assay listed under Rattus norvegicus [2], the ED50 was found to be 0.5 mg/kg/day.

`C[C@@H](O)c1nccc(N2CCN(c3ccnc(CCO)n3)CC2)n1` showed an IC50 against Sorbitol dehydrogenase of 40 nM. For the same molecule, the ED50 in the assay filed under Rattus norvegicus [2] stood at 1 mg/kg/day.

Consider `OCc1nccc(N2CCN(c3nccc4ccccc34)CC2)n1`, for which, on Sorbitol dehydrogenase, the half-maximal inhibitory concentration (IC50) is 150 nM.

Molecule `C[C@@H](O)c1nccc(N2CCN(c3nc(C(F)(F)F)cc(C(F)(F)F)n3)CC2)n1` had an IC50 on Sorbitol dehydrogenase of 190 nM.

At Sorbitol dehydrogenase, `CCc1cc(CC)nc(N2CCN(c3ccnc([C@@H](C)O)n3)CC2)n1` yielded an IC50 of 80 nM.

`Cc1cc(CO)nc(N2CCN(c3ccnc([C@@H](C)O)n3)[C@@H](C)C2)n1` returned an IC50 at Sorbitol dehydrogenase of 200 nM.

On to `C[C@@H](O)c1nccc(N2CCN(c3nccc(-c4ccccc4)n3)CC2)n1`, for which, on Sorbitol dehydrogenase, the IC50 was determined as 67 nM.

In turn, `C[C@@H](O)c1nccc(N2CCN(c3nc4ncccc4o3)CC2)n1` gave an IC50 against Sorbitol dehydrogenase of 170 nM.

`C[C@@H](O)c1nccc(N2CCN(c3ccc4ccccc4n3)CC2)n1` displayed an IC50 against Sorbitol dehydrogenase of 44 nM.

As to `Cc1cc(N2CCN(c3ccnc([C@@H](C)O)n3)CC2)nc(C)n1`, it took 31 nM to reach half-maximal inhibition on Sorbitol dehydrogenase (IC50). Besides, it took a dose of 5 mg/kg/day to reach the 50% effect level in the assay listed under Rattus norvegicus [2] (ED50).

`C[C@@H](O)c1nccc(N2CCN(c3ccnc(CCO)n3)C[C@@H]2C)n1`: the IC50 at Sorbitol dehydrogenase was 59 nM.

Molecule `Cc1cc(C)nc(N2CCN(c3ccnc([C@@H](C)O)n3)CC2)n1` returned an IC50 at Sorbitol dehydrogenase of 23 nM. In the assay listed under Rattus norvegicus [2], this molecule came in with an ED50 of 1.3 mg/kg/day.

With `C[C@@H]1CN(c2nc3ccncc3o2)C[C@H](C)N1c1ccnc([C@@H](C)O)n1`, the midpoint of inhibition at Sorbitol dehydrogenase, the IC50, lay at 270 nM.

In turn, `C[C@@H](O)c1nccc(N2CCN(c3nsc4ccccc34)CC2)n1` gave an IC50 at Sorbitol dehydrogenase of 12 nM.

The molecule `C[C@@H](O)c1nccc(N2CCN(c3cnc4ccccc4n3)[C@@H](C)C2)n1` yielded a half-maximal inhibitory concentration (IC50) at Sorbitol dehydrogenase of 99 nM. This IC50 lies about 8.2-fold higher than the previous one.

Turning to `OCc1nccc(N2CCN(c3nc4ccccc4o3)CC2)n1`, the IC50 on Sorbitol dehydrogenase came to 190 nM.

As for `C[C@@H]1CN(c2cnc3ccccc3n2)C[C@H](C)N1c1ccnc([C@@H](C)O)n1`, the IC50 on Sorbitol dehydrogenase was found to be 180 nM. Moreover, in the assay on Rattus norvegicus [1], the ED90 amounted to 1 mg/kg/day.

Molecule `CN(C)S(=O)(=O)N1CCN(c2ccnc(CO)n2)CC1` showed an IC50 against Sorbitol dehydrogenase of 240 nM.

On to `Cc1ccnc(N2CCN(c3ccnc([C@@H](C)O)n3)CC2)n1`, for which the 50% inhibitory concentration (IC50) against Sorbitol dehydrogenase amounted to 110 nM.

On Sorbitol dehydrogenase, `OCc1nccc(N2CCN(c3ccnc(CO)n3)CC2)n1` gave an IC50 of 260 nM.

`Cc1cc(CO)nc(N2CCN(c3ccnc([C@@H](C)O)n3)C[C@H]2C)n1` gave an IC50 on Sorbitol dehydrogenase of 140 nM.

As to `Cc1cc(N2CCN(c3ccnc(CO)n3)CC2)nc(C)n1`, half-maximal inhibition against Sorbitol dehydrogenase (IC50) was put at 140 nM.
